# Measurements of several laboratories.
# Protocols differ between the studies behind these lines.
# Target: RAC-beta serine/threonine-protein kinase (AKT2, Homo sapiens, UniProt P31751)
SMILES,test,setting,quantity,result
CC(C)c1ccc(NC(=O)c2cccs2)c(-c2nc3ccccc3[nH]c2=O)c1,"enzyme activity, inhibitor",1 µM,activity vs control,102%
O=C(O)c1cc(-c2ccc(C3CCNCC3)cc2)c2ccc(-c3ccc(C(F)(F)F)cc3)cc2c1,"cell-free assay, competition with immobilised ligand",1 µM,remaining binding,95%
Nc1nc(Nc2ccc(S(N)(=O)=O)cc2)nn1C(=O)c1c(F)cccc1F,cell-free assay,0.5 µM,remaining signal,107%
O=C(NCc1ncc(C(F)(F)F)cc1Cl)c1ccc2c(c1)C1(CCS(=O)(=O)CC1)[C@H](C1CC1)N2S(=O)(=O)c1ccc(F)cc1,"cell-free assay, competition with immobilised ligand",1 µM,remaining binding,100%
COc1cc(Cl)c(C(=O)N[C@@H](CN[C@H]2CC[C@@H](N)CC2)Cc2ccc(C#N)cc2)cc1-c1ccc(CN[C@H](C)c2ccc(C)cc2)o1,"enzyme activity, inhibitor",1 µM,remaining activity,65%
O=S(=O)(NCCNC/C=C/c1ccc(Br)cc1)c1cccc2cnccc12,cell-free assay,0.5 µM,remaining signal,75.4%
CC(=O)N1CCC(c2ccc(C(=O)NC3=NCCN3)cc2C(F)(F)F)CC1,"cell-free assay, competition with immobilised ligand",1 µM,remaining binding,91%
COc1cc2ncnc(Nc3ccc(Oc4ccccc4)cc3C)c2cc1OC,"enzyme activity, inhibitor",1 µM,inhibition,7%
COc1cc(/C=C/C(=O)CC(=O)/C=C/c2ccc(O)c(OC)c2)ccc1O,"enzyme activity, inhibitor",1 µM,activity vs control,70%
N#CCCc1ccc2c(c1)-c1[nH]c3ccc([N+](=O)[O-])cc3c1CC(=O)N2,cell-free assay,0.5 µM,remaining signal,100%
Cc1ccc(C(=O)Nc2ccc(CN3CCN(C)CC3)c(C(F)(F)F)c2)cc1C#Cc1cnc2cccnn12,"enzyme activity, inhibitor",23.5 nM,remaining activity,95%
O=C(Nc1cnn(-c2csc(C(=O)NC3COC3)c2)c1)Nc1c(F)cccc1Cl,"enzyme activity, inhibitor",5 µM,remaining activity,104%
Cc1cnc(NC2CCOCC2)nc1-n1cnc(C(=O)NC(CN)c2cc(F)cc(Cl)c2)c1 (stereo not drawn),"enzyme activity, inhibitor, radiometric",1 µM,remaining activity,92%
COc1cc(Nc2cnc(C#N)c(O[C@H](C)CN(C)C)n2)ncc1-c1cnn(C)c1,"enzyme activity, inhibitor, radiometric",10 µM,remaining activity,67%
CNc1cccc2cc(C(=O)Nc3ccc(C(=O)O)cc3)c(=O)[nH]c12,"enzyme activity, inhibitor",10 µM,inhibition,3.3%
Cc1ccc(Nc2nccc(N(C)c3ccc4c(C)n(C)nc4c3)n2)cc1S(N)(=O)=O,"enzyme activity, inhibitor",0.5 µM,remaining activity,107%
CC/C(=N\NC(=O)NCc1cccc(O)c1)c1ccc(O)c(C)c1O,"enzyme activity, inhibitor",0.1 µM,inhibition,0.2%
CN(c1ncccc1CNc1nc(Nc2ccc3c(c2)CC(=O)N3)ncc1C(F)(F)F)S(C)(=O)=O,"enzyme activity, inhibitor",1 µM,inhibition,1.6%
Cc1c(C(=O)O)cc(-c2ccc(C3CCNCC3)cc2)c2ccc(-c3ccc(C(F)(F)F)cc3)cc12,"binding, competition with immobilised ligand",1 µM,remaining binding,100%
C=CC(=O)Nc1cc(Nc2nccc(Nc3cc(Cl)c(F)cc3C(C)(C)O)n2)c(OC)cc1N1CC[C@@H](N(C)C)C1,"enzyme activity, inhibitor",1 µM,inhibition,-10%
Nc1nc(NC2CCCCC2)sc1C(=O)c1ccccc1,"enzyme activity, inhibitor",10 µM,remaining activity,73%
CC(C)(C)c1nc(-c2cccc(NS(=O)(=O)c3c(F)cccc3F)c2F)c(-c2ccnc(N)n2)s1,"enzyme activity, inhibitor, radiometric",1 µM,remaining activity,91%
CNC(=O)Nc1ccc2c(c1)CC[C@@]21OC(=O)N(CC(=O)N(Cc2ccc(F)cc2)[C@@H](C)C(F)(F)F)C1=O,"cell-free assay, competition with immobilised ligand",1 µM,remaining binding,80%
Nc1ncnc2occ(-c3ccc(NC(=O)Nc4cc(C(F)(F)F)ccc4F)cc3)c12,"cell-free assay, inhibitor",20 µM,remaining signal,95%
C[C@H](c1cccc(C#N)c1)n1cc(Cl)cc(C(N)=O)c1=N,"cell-free assay, competition with immobilised ligand",1 µM,remaining binding,100%
O=C(Nc1cc(-c2ccc(Cl)cc2)[nH]n1)C1CCCCC1,"enzyme activity, inhibitor",10 µM,activity vs control,75%
CCC(=O)N[C@H]1CC[C@@H](C(=O)N(C)c2ccc(-c3nc4ccccc4o3)cc2)C1,"cell-free assay, competition with immobilised ligand",1 µM,remaining binding,89%
Cn1c(=O)n(-c2ccc(C(C)(C)C#N)cc2)c2c3cc(-c4cnc5ccccc5c4)ccc3ncc21,"enzyme activity, inhibitor",10 µM,remaining activity,106%
CNC(=O)c1ccc(Nc2ncc(C(F)(F)F)c(NCc3nccnc3N(C)S(C)(=O)=O)n2)cc1,"cell-free assay, competition with immobilised ligand",0.1 µM,remaining binding,77%
O=C(Nc1cnn(-c2csc(C(=O)NC3COC3)c2)c1)Nc1ccccc1Cl,"enzyme activity, inhibitor",5 µM,remaining activity,88.2%
